Data reported in ChEMBL document CHEMBL1153030, “Synthesis, structural characterisation and biological evaluation of fluorinated analogues of resveratrol” (Bioorg Med Chem, 2009).
pIC50: −log10 of the molar value.

Assays:
MCF7 = experiment: Antiproliferative activity against human MCF7 cells assessed as cell growth at 100 uM after 48 hrs by alamar blue assay; assay type: functional; conditions: MCF7, 48 h, read-out: Activity
How it was run: (§1)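 DTP three cell line one-dose prescreen: MCF7 (breast), NCI-H460 (lung), SF-268 (CNS). Cells inoculated and preincubated in microtiter plate, then single concentration of test agent added, 48 h incubation. Alamar blue endpoint. Growth expressed as percent of untreated control cells.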

NCI-H460 = experiment: Antiproliferative activity against human NCI-H460 cells assessed as cell growth at 100 uM after 48 hrs by alamar blue assay; assay type: functional; conditions: NCI-H460, 48 h, read-out: Activity; how it was run: as §1
SF-268 = experiment: Antiproliferative activity against human SF268 cells assessed as cell growth at 100 uM after 48 hrs by alamar blue assay; assay type: functional; conditions: SF-268, 48 h, read-out: Activity; how it was run: as §1
[1] = Antiproliferative activity against MRP1-expressing human DLKP cells assessed as cell proliferation at 10 uM after 5 days by acid phosphatase assay; assay type: functional; conditions: 120 h, read-out: Activity
How it was run: (§2)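 Cell lines DLKP, DLKP-A and HT-144, seeded at 1 × 10³ cells/well (DLKP and DLKP-A) or 3 × 10³ cells/well (HT-144, higher density needed for cell-contact-dependent growth). 5 day drug exposure. Compounds tested alone and in combination with the P-gp/MRP1 substrate epirubicin. Read-out is cell proliferation (%) relative to untreated control.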

[2] = Antiproliferative activity against MRP1-expressing human DLKP cells after 5 days by acid phosphatase assay; assay type: functional, cell-based; conditions: 120 h; how it was run: as §2
[3] = Solubility in DMSO-containing medium; assay type: physicochemical
How it was run: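 Compounds were solubilised in a minimum amount of DMSO, then solubility was tested in culture media. A minimum concentration of 0.5 mg/ml in media was required before biological evaluation.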

[4] = Antiproliferative activity against P-gp expressing human DLKP-A cells assessed as cell proliferation at 10 uM after 5 days by acid phosphatase assay; assay type: functional; conditions: for growth at 10 µM: Homo sapiens, DLKP-A, 120 h, read-out: Activity; how it was run: as §2
[5] = Solubility of the compound in cell media; conditions: cell culture media
[6] = Antiproliferative activity against P-gp expressing human DLKP-A cells after 5 days by acid phosphatase assay; assay type: functional, cell-based; conditions: 120 h; how it was run: as §2
[7] = Antiproliferative activity against MRP1-expressing human DLKP cells assessed as cell proliferation at 5 uM after 5 days by acid phosphatase assay; assay type: functional; conditions: 120 h, read-out: Activity; how it was run: as §2
HT-144 [8] = experiment: Antiproliferative activity against human HT144 cells after 5 days by acid phosphatase assay; assay type: functional, cell-based; conditions: HT-144, 120 h; how it was run: as §2
[9] = Antiproliferative activity against P-gp expressing human DLKP-A cells assessed as cell proliferation at 5 uM after 5 days by acid phosphatase assay; assay type: functional; conditions: 120 h, read-out: Activity; how it was run: as §2
HT-144 [10] = experiment: Antiproliferative activity against human HT144 cells assessed as cell proliferation at 20 uM after 5 days by acid phosphatase assay; assay type: functional; conditions: HT-144, 120 h, read-out: Activity; how it was run: as §2
[11] = Aqueous solubility of the compound; assay type: physicochemical; conditions: buffer
HL-60(TB) = experiment: Anticancer activity against human HL-60(TB) cells; assay type: functional, cell-based
How it was run: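 Tested in the DTP 60 human tumour cell line panel, which covers leukaemia, lung, colon, CNS, melanoma, ovarian, renal, prostate and breast lines. GI50, IC50, LC50 and TGI were calculated for each cell line.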

EKVX = experiment: Anticancer activity against human EKVX cells; assay type: functional, cell-based
How it was run: (§3)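 NCI 60 human tumour cell line panel; GI50, IC50, LC50 and TGI values calculated for each cell line.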

HT-29 = experiment: Anticancer activity against human HT-29 cells; assay type: functional, cell-based; how it was run: as §3
SNB-75 = experiment: Anticancer activity against human SNB75 cells; assay type: functional, cell-based; how it was run: as §3
SK-MEL-28 = experiment: Anticancer activity against human SK-MEL-28 cells; assay type: functional, cell-based; how it was run: as §3
SK-OV-3 = experiment: Anticancer activity against human SKOV3 cells; assay type: functional, cell-based; how it was run: as §3
RXF 393 = experiment: Anticancer activity against human RXF393 cells; assay type: functional, cell-based; how it was run: as §3
DU-145 = experiment: Anticancer activity against human DU145 cells; assay type: functional, cell-based; how it was run: as §3
T47D = experiment: Anticancer activity against human T47D cells; assay type: functional, cell-based; how it was run: as §3
[12] = Antiproliferative activity against MRP1-expressing human DLKP cells assessed as cell proliferation at 0.01 uM after 5 days by acid phosphatase assay; assay type: functional; conditions: 120 h, read-out: Activity; how it was run: as §2
HT-144 [13] = experiment: Antiproliferative activity against human HT144 cells assessed as cell proliferation at 0.005 uM after 5 days by acid phosphatase assay; assay type: functional; conditions: HT-144, 120 h, read-out: Activity; how it was run: as §2
[14] = Antiproliferative activity against P-gp expressing human DLKP-A cells assessed as cell proliferation at 1.5 uM after 5 days by acid phosphatase assay; assay type: functional; conditions: 120 h, read-out: Activity; how it was run: as §2

COc1ccc(/C=C/c2cc(F)cc(F)c2)cc1
growth at 100 µM (MCF7): 84% | growth at 100 µM (NCI-H460): 105% | growth at 100 µM (SF-268): 111%

COc1cc(/C=C/c2ccc(F)cc2)cc(OC)c1
growth at 100 µM (MCF7): 67% | growth at 100 µM (NCI-H460): 60% | growth at 100 µM (SF-268): 105%

Fc1ccc(/C=C/c2cc(F)cc(F)c2)cc1
growth at 100 µM (MCF7): 82% | growth at 100 µM (NCI-H460): 101% | growth at 100 µM (SF-268): 111%

CC(=O)Nc1ccc(/C=C/c2cc(F)cc(F)c2)cc1
growth at 10 µM [1]: 75% | pIC50 [2]: 4.41 | solubility [3]: Soluble | growth at 10 µM [4]: 78% | solubility [5]: Soluble

CC(=O)Nc1cc(/C=C/c2ccc(F)cc2)cc(NC(C)=O)c1
growth at 10 µM [1]: 94% | pIC50 [2]: 4.30 | pIC50 [6]: < 4.30 | solubility [3]: Soluble | growth at 10 µM [4]: 96% | solubility [5]: Soluble

Nc1cc(N)cc(/C=C/c2ccc(F)cc2)c1
growth at 10 µM [1]: 87% | pIC50 [2]: < 4.30 | pIC50 [6]: < 4.30 | solubility [3]: Soluble | growth at 10 µM [4]: 98% | solubility [5]: Soluble

CC(=O)Oc1cc(/C=C/c2ccc(F)cc2)cc(OC(C)=O)c1
growth at 5 µM [7]: 100% | pIC50 [2]: 4.60 | pIC50 [6]: 4.72 | pIC50 (HT-144 [8]): 4.25 | solubility [3]: Soluble | growth at 5 µM [9]: 89% | growth at 20 µM (HT-144 [10]): 100% | solubility [5]: Soluble

NCC(=O)Nc1ccc(/C=C/c2cc(F)cc(F)c2)cc1.O=C(O)C(F)(F)F
solubility [11]: Soluble | solubility [3]: Soluble

O=C(Nc1cc(/C=C/c2ccc(F)cc2)cc(NC(=O)C(F)(F)F)c1)C(F)(F)F
growth at 10 µM [1]: 95% | pIC50 [2]: 4.55 | pIC50 [6]: 4.70 | solubility [3]: Soluble | growth at 10 µM [4]: 84% | solubility [5]: Soluble

Oc1ccc(/C=C/c2cc(F)cc(F)c2)cc1
growth at 5 µM [7]: 74% | pIC50 [2]: 5.22 | pIC50 [6]: 4.85 | pIC50 (HT-144 [8]): 4.23 | solubility [3]: Soluble | growth at 5 µM [9]: 85% | growth at 20 µM (HT-144 [10]): 105% | solubility [5]: Soluble

CC(=O)Oc1cc(O)cc(/C=C/c2ccc(F)cc2)c1
growth at 5 µM [7]: 98% | pIC50 [2]: 4.68 | pIC50 [6]: 4.68 | pIC50 (HT-144 [8]): 4.27 | solubility [3]: Soluble | growth at 5 µM [9]: 90% | growth at 20 µM (HT-144 [10]): 110% | solubility [5]: Soluble

CC(=O)Oc1ccc(/C=C/c2cc(F)cc(F)c2)cc1
growth at 5 µM [7]: 52% | pIC50 [2]: 5.15 | pIC50 [6]: 5.00 | pIC50 (HT-144 [8]): 4.44 | solubility [3]: Soluble | growth at 5 µM [9]: 50% | growth at 20 µM (HT-144 [10]): 85% | growth at 100 µM (MCF7): 22% | growth at 100 µM (NCI-H460): 7% | growth at 100 µM (SF-268): 1% | GI50 (HL-60(TB)): 117 µM | pIC50 (HL-60(TB)): 4.26 | GI50 (EKVX): 117 µM | pIC50 (EKVX): 4.10 | GI50 (HT-29): 80.6 µM | pIC50 (HT-29): 4.13 | GI50 (SNB-75): 90.9 µM | pIC50 (SNB-75): 4.22 | GI50 (SK-MEL-28): 83.1 µM | pIC50 (SK-MEL-28): 4.15 | GI50 (SK-OV-3): 96.5 µM | pIC50 (SK-OV-3): 4.08 | GI50 (RXF 393): 202 µM | pIC50 (RXF 393): 4.12 | GI50 (DU-145): 128 µM | pIC50 (DU-145): 4.00 | GI50 (T47D): 128 µM | pIC50 (T47D): 4.10 | solubility [5]: Soluble

COc1cccc2c1C(=O)c1c(O)c3c(c(O)c1C2=O)C[C@@](O)(C(=O)CO)C[C@@H]3O[C@H]1C[C@H](N)[C@@H](O)[C@H](C)O1 [EPIRUBICIN]
growth at 0.01 µM [12]: 64% | growth at 0.005 µM (HT-144 [13]): 91% | growth at 1.5 µM [14]: 66%

Oc1ccc(/C=C/c2cc(O)cc(O)c2)cc1 [RESVERATROL]
growth at 10 µM [1]: 38% | pIC50 [2]: 5.00 | pIC50 [6]: 4.82 | pIC50 (HT-144 [8]): 4.40 | Activity [4]: 66% | growth at 10 µM [4]: 67% | growth at 20 µM (HT-144 [10]): 100%
